# Sampled rows, rich in hits. Any-hit rate of the full collection: about 1.2%.
# SR-BI HDL uptake – inhibitors of SR-BI mediated HDL lipid uptake, primary screen, ldlA[mSR-BI] cells, fluorescence, single point; Scavenger receptor class B member 1 (Mus musculus), Q61009; ldlA[mSR-BI] CHO cells, DiI-HDL uptake fluorescence, 3 h; inhibition, % at 12.5 µM; 0.96% of 320,000 active; AID 488896, 2010;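 active = mean replicate inhibition of at least 70% and a set share of replicates each scoring 70 or more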;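 note: 0% = median of neutral control wells and 100% = median of positive control wells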
# Target sequence (Q61009 whole entry, looked up): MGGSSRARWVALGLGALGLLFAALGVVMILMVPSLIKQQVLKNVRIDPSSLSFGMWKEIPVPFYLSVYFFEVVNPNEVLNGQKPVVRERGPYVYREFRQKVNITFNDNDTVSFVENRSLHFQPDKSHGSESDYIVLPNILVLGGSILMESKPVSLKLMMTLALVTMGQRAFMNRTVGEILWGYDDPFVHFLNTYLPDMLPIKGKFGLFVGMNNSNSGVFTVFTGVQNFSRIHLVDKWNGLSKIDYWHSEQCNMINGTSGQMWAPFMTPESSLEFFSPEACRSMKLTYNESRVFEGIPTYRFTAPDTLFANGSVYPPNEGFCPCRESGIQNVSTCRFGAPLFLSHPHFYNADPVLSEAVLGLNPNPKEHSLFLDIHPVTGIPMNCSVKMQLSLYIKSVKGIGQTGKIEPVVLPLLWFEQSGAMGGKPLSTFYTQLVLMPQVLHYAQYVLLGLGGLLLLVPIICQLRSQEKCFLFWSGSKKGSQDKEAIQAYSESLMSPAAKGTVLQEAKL
# FN deposition inh – inhibitors of fibronectin matrix deposition, primary screen, AH1F cells, Alexa488-fibronectin fluorescence, plate reader | AH1F fibroblasts, overnight | 0.086% of 350,000 active | inhibition, % at 12.6 µM;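 active = mean inhibition across replicates of 30% or more, regardless of how many single replicates reach that level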;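 note: positive control wells lacked labelled fibronectin entirely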
#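 Material: AH1F fibroblast monolayer depositing Alexa488-labelled fibronectin into matrix | Input: 10000 AH1F cells/well | Medium: DMEM plus 2% serum, read in PBS | Reagent: Alexa488-fibronectin, 24 nM final in well | Compound dosing: One dose per compound, pinned | Schedule: 1 h adhesion, overnight exposure | Measured by: Fluorescence at 485 nm excitation, 525 nm emission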
# Efflux pump mplx – inhibitors of Candida efflux pumps in yeast, primary screen, S. cerevisiae, Nile Red, multiplex; 0.44% of 330,000 active; AID 485275, 2010; S. cerevisiae Candida pump triplex; inhibition, % at 10 µM;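 active = plate passing quality check with inhibition over a set limit, or well fluorescence over plate mean plus 4 SD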;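 note: Nile Red retained in pooled yeast measured as flow cytometry median fluorescence; 0% = buffer negative control and 100% = Enniatin B positive control; higher means more Nile Red kept so more efflux inhibition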
# CaV13 FRET inh – Primary screen for inhibitors of IQ motif and Ca2+-dependent inactivation inhibitor domain binding in CACNA1D, Förster resonance energy transfer in living cells, …; HEK cells, CFP/YFP FRET ICDI-IQ, plate reader, 10 min; percent FRET-ratio fall versus neutral wells; inhibition, % at 12.3 µM; 0.098% of 340,000 active; AID 743397;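 active = mean replicate inhibition of at least 30% and at least 1% of replicates passing that level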;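 note: 0% = median of the neutral control wells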
# SR-BI DiI-HDL act – activators of SR-BI mediated DiI-HDL uptake, primary screen, ldlA[mSR-BI] CHO cells, DiI fluorescence | 3 h; 100 = double the neutral-control signal | activation, % at 12.5 µM | 0.096% of 320,000 active | AID 504775, 2011;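 active = mean replicate activation of at least 60% and every replicate at or above 60%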;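 note: 0% = median plate neutral-control signal and 100% = twice that signal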
#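 System: LDL receptor-deficient CHO ldlA cells overexpressing murine SR-BI | Timing: 3 h uptake period with compound, 37 °C | Medium: HEPES-buffered (25 mM, pH 7.4) F12 plus 0.5% BSA | Dosing: Single-point compound dose | Signal: Bottom-read fluorescence, 550/595 nm | Read-out: Retained DiI signal reflecting DiI-HDL uptake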
# The depositor's hits bear a star; . = no result shown.
SMILES,SR-BI HDL uptake,FN deposition inh,Efflux pump mplx,CaV13 FRET inh,SR-BI DiI-HDL act
C[C@@H](NC(=O)C[C@H]1C=C[C@@H](NC(=O)C2CCC2)[C@H](CO)O1)c1ccccc1,.,-23,.,.,.
COc1ccccc1/C=N/Nc1nc(C)cc(=O)[nH]1,.,-7,.,40*,.
CCOc1ccccc1-c1nc(-c2ccc(NC(=O)Cc3ccc(OC)cc3)cc2)no1,99*,.,0,-1,-99
COc1cc2c(cc1NC(=O)Nc1ccc(C)cc1)oc1ccccc12,56,7,0,-4,-56
N#CC(C(=O)Nc1cccc(Cl)c1)=C1Nc2ccccc2N1,73*,.,0,.,-73
COc1ccc(NC(=O)c2cc(-c3ccccc3)nc3c2cnn3C(C)C)cc1,82*,2,0,-14,-82
CC(C)n1ncc2c(C(=O)Nc3cccc(C#N)c3)cc(C3CC3)nc21,75*,2,0,-4,-75
COc1cc(/C=C2\COC/C(=C\c3ccc(O)c(OC)c3)C2=O)ccc1O,14,1,0,-20,-14
O=C(NC1=NCCS1)c1ccc(Cl)c(S(=O)(=O)N2CCCCCC2)c1,9,3,0,-7,-9
CCOC(=O)c1cnc2c(cnn2C)c1NCc1ccc(OC)cc1,79*,-2,0,-2,-79
COc1ccc(-c2[nH]c(-c3ccccc3)nc2SCC(=O)Nc2nccs2)cc1,19,10,0,-7,-19
Cc1cccn2c(=O)c3cc(C(=O)N4CCCCC4)sc3nc12,3,11,0,-7,-3
NC(=S)n1[nH]c(-c2ccc([N+](=O)[O-])cc2)c(N=Nc2ccc(Cl)cc2)c1=O,104*,.,.,.,-104
COc1cc(NC(=S)NCCc2c[nH]c3ccccc23)c(OC)cc1Cl,73*,-6,0,-20,-73
N=c1c(C(=O)NCC2CCCO2)cc2c(=O)n3ccccc3nc2n1Cc1ccc(Cl)cc1 (configuration not stated),-5,11,0,94*,5
O=C1C(Nc2ccccc2)=C2CCCC=C2N1c1ccccc1,79*,.,0,-6,-79
CN1C(=O)c2cc(NC(=O)c3cccs3)ccc2OC[C@H]2O[C@H](CC(=O)NCC(F)(F)F)CC[C@H]21,.,-16,.,.,.
COC(=O)c1ccc(S(=O)(=O)NCc2ccco2)n1C,11,-2,0,-4,-11
CC1=[N+](C)c2c(ccc3cccnc23)C1(C)C,-97,-45,.,-43,97*
O=C(Nc1ccc(F)cc1)N1CC(=O)N2[C@H](CO)[C@H](c3ccc(-c4ccccc4)cc3)[C@H]2C1,.,-5,.,.,.
CCCC(C)C(=O)Nc1nc(C)c(-c2csc(Nc3cc(OC)ccc3OC)n2)s1 (configuration not stated),93*,-12,0,-7,-93
CSCCNC(=O)Nc1c(-c2c(Cl)cccc2Cl)noc1C,-142,8,0,-4,142*
COc1ccccc1/C=N/NC(=O)C(=O)Nc1ccccc1OC(F)(F)C(F)F,55,6,0,-4,-55
Cn1cnc(S(=O)(=O)N2C[C@@H](O)COC[C@@H]3O[C@H](CC(=O)N4CCN(c5ccccc5)CC4)CC[C@H]32)c1,.,-10,.,.,.
NS(=O)(=O)c1ccc(N=Nc2c(-c3ccccc3)[nH]n(-c3nc(-c4ccccc4)cs3)c2=O)cc1,112*,-2,0,-3,-112
Nc1ccc(C(=O)Nc2ccccc2C(=O)O)cc1,-85,1,0,-5,85*
CCOc1cccc(NC(=O)C2CC(=O)N(C)C(=Nc3cccc(F)c3)S2)c1 (configuration not stated),73*,.,0,-7,-73
COc1ccccc1-[n+]1c(C)cc(/C=C2\Sc3ccccc3N2C)cc1C,69,-35,0,19,-69

# Screening data from PubChem BioAssay.
